Reference: ChEMBL document CHEMBL3397016, “SAR-studies of γ-secretase modulators with PPARγ-agonistic and 5-lipoxygenase-inhibitory activity for Alzheimer's disease” (Bioorg Med Chem Lett, 2015)
Activity calls are given as the source filed them. The calls are words filed in the database; no cut-off is given here.

Tests used:
Presenilin-1 [1] = target: T1, Presenilin-1 (Homo sapiens, UniProt P49768); assay: Inhibition of wild-type human presenilin-1 stably overexpressed in CHO cells co-expressing wild-type human amyloid precursor protein assessed as inhibition of amyloid beta 42 formation after 24 hrs by ELISA; type: cell-based
Presenilin-1 [2] = target: T1, Presenilin-1; assay: Activation of wild-type human presenilin-1 stably overexpressed in CHO cells co-expressing wild-type human amyloid precursor protein assessed as amyloid beta 38 formation after 24 hrs by ELISA; type: cell-based
[3] = target: T2, Peroxisome proliferator-activated receptor gamma (Homo sapiens, UniProt P37231); assay: Activation of human PPARgamma ligand binding domain expressed in COS7 cells by dual luciferase reporter gene assay; type: cell-based, COS-7
T2 sequence (P37231 whole entry): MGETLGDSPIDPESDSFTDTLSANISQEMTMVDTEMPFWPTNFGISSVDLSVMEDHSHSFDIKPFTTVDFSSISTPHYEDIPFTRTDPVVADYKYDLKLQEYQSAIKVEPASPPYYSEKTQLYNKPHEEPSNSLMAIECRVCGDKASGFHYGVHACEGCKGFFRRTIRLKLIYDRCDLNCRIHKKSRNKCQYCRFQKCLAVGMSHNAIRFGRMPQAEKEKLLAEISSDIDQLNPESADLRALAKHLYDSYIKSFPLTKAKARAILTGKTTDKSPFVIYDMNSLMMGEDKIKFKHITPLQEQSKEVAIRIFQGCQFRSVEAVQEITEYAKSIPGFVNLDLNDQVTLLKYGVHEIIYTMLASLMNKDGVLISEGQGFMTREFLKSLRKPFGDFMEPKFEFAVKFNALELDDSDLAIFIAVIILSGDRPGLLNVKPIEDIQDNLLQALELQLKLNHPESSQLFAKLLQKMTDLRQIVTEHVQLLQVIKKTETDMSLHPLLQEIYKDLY

[4] = target: T3, Peroxisome proliferator-activated receptor gamma (Homo sapiens) (UniProt P37231); assay: Activation of human PPARgamma ligand binding domain expressed in COS7 cells by dual luciferase reporter gene assay relative to 1 uM pioglitazone; type: cell-based; details: COS-7
T3 sequence (whole entry): T2 sequence (P37231 whole entry)

[5] = target: T4, Polyunsaturated fatty acid 5-lipoxygenase (Homo sapiens, UniProt P09917); assay: Inhibition of 5-LO in human PMNL assessed as reduction in 5-LO product formation pre-incubated for 15 mins before addition of arachidonic acid substrate by HPLC analysis
T4 sequence (P09917 whole entry): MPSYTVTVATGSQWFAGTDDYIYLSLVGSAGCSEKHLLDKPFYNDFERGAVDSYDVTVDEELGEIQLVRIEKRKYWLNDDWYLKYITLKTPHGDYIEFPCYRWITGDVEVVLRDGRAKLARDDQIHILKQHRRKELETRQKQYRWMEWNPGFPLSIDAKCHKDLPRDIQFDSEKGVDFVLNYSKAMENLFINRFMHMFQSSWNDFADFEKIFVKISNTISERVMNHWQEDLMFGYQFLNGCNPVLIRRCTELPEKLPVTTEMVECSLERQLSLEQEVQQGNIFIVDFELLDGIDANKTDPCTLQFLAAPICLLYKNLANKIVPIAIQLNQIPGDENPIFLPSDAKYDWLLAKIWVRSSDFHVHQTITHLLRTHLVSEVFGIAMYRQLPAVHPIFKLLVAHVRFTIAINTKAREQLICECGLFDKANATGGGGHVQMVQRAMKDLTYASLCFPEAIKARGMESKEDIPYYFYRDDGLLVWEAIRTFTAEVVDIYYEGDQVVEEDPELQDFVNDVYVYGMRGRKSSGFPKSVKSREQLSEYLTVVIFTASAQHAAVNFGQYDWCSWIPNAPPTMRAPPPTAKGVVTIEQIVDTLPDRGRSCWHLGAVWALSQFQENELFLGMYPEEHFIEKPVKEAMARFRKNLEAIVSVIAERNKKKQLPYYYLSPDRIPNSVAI

[6] = target: T5, Prostaglandin G/H synthase 1 (Ovis aries) (UniProt P05979); assay: Inhibition of ovine COX1-mediated 12-HHT formation assessed as remaining activity at 10 uM preincubated for 5 mins before arachidonic acid addition by HPLC analysis
T5 sequence (whole entry): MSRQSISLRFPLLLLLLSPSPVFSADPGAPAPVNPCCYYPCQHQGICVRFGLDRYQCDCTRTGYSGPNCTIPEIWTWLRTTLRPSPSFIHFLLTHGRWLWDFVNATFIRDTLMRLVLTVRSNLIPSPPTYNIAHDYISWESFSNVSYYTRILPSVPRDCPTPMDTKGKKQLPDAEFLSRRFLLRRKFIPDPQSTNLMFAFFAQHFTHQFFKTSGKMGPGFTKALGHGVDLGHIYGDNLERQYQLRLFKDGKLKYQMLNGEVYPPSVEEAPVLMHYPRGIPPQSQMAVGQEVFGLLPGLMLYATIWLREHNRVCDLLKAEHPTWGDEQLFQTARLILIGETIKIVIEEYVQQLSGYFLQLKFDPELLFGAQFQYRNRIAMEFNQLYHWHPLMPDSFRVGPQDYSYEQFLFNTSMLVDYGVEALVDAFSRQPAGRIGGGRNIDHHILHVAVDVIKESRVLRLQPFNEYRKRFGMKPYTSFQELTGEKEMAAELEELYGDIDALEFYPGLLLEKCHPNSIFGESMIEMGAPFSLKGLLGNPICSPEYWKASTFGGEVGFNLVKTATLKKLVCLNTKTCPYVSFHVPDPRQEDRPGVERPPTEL
Outline: (§1)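 Cell-free enzyme assays. Data given either as IC50 or as remaining enzyme activity at 10 µM test concentration.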

[7] = target: T6, Prostaglandin G/H synthase 2 (Homo sapiens) (UniProt P35354); assay: Inhibition of human recombinant COX2-mediated 12-HHT formation assessed as remaining activity at 10 uM preincubated for 5 mins before arachidonic acid addition by HPLC analysis; outline: as §1
T6 sequence (whole entry): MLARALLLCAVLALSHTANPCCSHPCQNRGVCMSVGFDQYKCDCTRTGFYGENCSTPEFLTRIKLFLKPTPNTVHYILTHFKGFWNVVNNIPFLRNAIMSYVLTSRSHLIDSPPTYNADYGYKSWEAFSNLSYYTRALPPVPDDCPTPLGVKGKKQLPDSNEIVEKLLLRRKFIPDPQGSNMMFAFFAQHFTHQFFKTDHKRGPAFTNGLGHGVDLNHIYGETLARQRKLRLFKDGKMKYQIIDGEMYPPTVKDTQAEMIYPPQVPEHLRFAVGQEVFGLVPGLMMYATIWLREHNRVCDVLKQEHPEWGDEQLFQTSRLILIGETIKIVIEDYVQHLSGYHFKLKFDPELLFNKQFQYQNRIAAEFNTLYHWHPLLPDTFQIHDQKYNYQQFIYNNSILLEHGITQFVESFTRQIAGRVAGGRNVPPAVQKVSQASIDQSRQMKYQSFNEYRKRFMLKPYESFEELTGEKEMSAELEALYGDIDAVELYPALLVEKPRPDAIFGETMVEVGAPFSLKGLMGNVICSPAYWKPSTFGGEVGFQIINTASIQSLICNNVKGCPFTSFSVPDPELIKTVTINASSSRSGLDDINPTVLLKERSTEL

Prostaglandin E synthase = target: T7, Prostaglandin E synthase (Homo sapiens, UniProt O14684); assay: Inhibition of mPGES-1-mediated PGE2 formation in interleukin-1beta-stimulated human A549 microsomal membranes preincubated for 15 mins before PGH2 addition by RP-HPLC analysis
T7 sequence (O14684 whole entry): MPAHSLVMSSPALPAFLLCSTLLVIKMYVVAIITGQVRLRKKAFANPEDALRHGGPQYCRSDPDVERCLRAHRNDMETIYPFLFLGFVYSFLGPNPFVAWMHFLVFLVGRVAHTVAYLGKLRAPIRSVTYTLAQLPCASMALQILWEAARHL

[8] = target: T8, Prostaglandin G/H synthase 1 (Ovis aries, UniProt P05979); assay: Inhibition of ovine COX1-mediated 12-HHT formation preincubated for 5 mins before arachidonic acid addition by HPLC analysis; outline: as §1
T8 sequence (P05979 whole entry): T5 sequence (whole entry)

[9] = target: T9, Prostaglandin G/H synthase 2 (Homo sapiens, UniProt P35354); assay: Inhibition of human recombinant COX2-mediated 12-HHT formation preincubated for 5 mins before arachidonic acid addition by HPLC analysis; outline: as §1
T9 sequence (P35354 whole entry): T6 sequence (whole entry)

[10] = target: T3, Peroxisome proliferator-activated receptor gamma (Homo sapiens); assay: Activation of human PPARgamma ligand binding domain expressed in COS7 cells at 10 uM by dual luciferase reporter gene assay; type: cell-based; details: COS-7

CCCC/C(=C\c1cc(OCc2ccc(Cl)c(Cl)c2)ccc1OCc1ccc(C(F)(F)F)cc1)C(=O)O
IC50 (Presenilin-1 [1]): 2 µM
EC50 (Presenilin-1 [2]): 3.2 µM
EC50 ([3]; read-out: EC50): 2.11 µM
max activation [4]: 56%
IC50 ([5]; read-out: IC50): 0.3 µM
Activity [6]: 59.4%
Activity [7]: 73.3%
IC50 (Prostaglandin E synthase): 1.6 µM
IC50 [8]: > 10 µM
IC50 [9]: > 10 µM

CCCC/C(=C\c1cc(O)ccc1OCc1ccc(C(F)(F)F)cc1)C(=O)O
IC50 (Presenilin-1 [1]): > 40 µM
EC50 (Presenilin-1 [2]): > 40 µM
IC50 [5]: Not Active
Activity [10]: 48%

CCCC/C(=C\c1cc(-c2ccccc2)ccc1OCc1ccc(C(F)(F)F)cc1)C(=O)O
IC50 (Presenilin-1 [1]): 11.9 µM
EC50 (Presenilin-1 [2]): 12 µM
IC50 ([5]; read-out: IC50): 5.7 µM
Activity [10]: 26%

CCCC/C(=C\c1cc(OCc2ccc(Oc3ccccn3)cc2)ccc1OCc1ccc(C(F)(F)F)cc1)C(=O)O
IC50 (Presenilin-1 [1]): 5 µM
EC50 (Presenilin-1 [2]): 4.5 µM
EC50 ([3]; cos-7): Not Active
IC50 ([5]; read-out: IC50): 0.2 µM
Activity [6]: 75.7%
Activity [7]: 91.1%
IC50 (Prostaglandin E synthase): 10 µM
IC50 [8]: > 10 µM
IC50 [9]: > 10 µM

CCCC/C(=C\c1cc(OCc2ccc(F)cc2)ccc1OCc1ccc(C(F)(F)F)cc1)C(=O)O
IC50 (Presenilin-1 [1]): 7 µM
EC50 (Presenilin-1 [2]): 13.8 µM
EC50 ([3]; read-out: EC50): 5.17 µM
max activation [4]: 76%
IC50 ([5]; read-out: IC50): 0.5 µM
Activity [6]: 78.4%
Activity [7]: 84.2%
IC50 (Prostaglandin E synthase): 4.9 µM
IC50 [8]: > 10 µM
IC50 [9]: > 10 µM

CCCC/C(=C\c1cc(OCc2ccccc2)ccc1OCc1ccc(C(F)(F)F)cc1)C(=O)O
IC50 (Presenilin-1 [1]): 19.3 µM
EC50 (Presenilin-1 [2]): 14.1 µM
EC50 ([3]; read-out: EC50): 11.7 µM
max activation [4]: 108%
IC50 ([5]; read-out: IC50): 0.55 µM
Activity [6]: 86.6%
Activity [7]: 84.8%
IC50 (Prostaglandin E synthase): 5.6 µM
IC50 [8]: > 10 µM
IC50 [9]: > 10 µM

CCCC/C(=C\c1cc(OCc2ccc(C(F)(F)F)cc2)ccc1OCc1ccc(C(F)(F)F)cc1)C(=O)O
IC50 (Presenilin-1 [1]): 1.2 µM
EC50 (Presenilin-1 [2]): 1.1 µM
IC50 (Prostaglandin E synthase): > 10 µM
IC50 [8]: > 10 µM
IC50 [9]: > 10 µM

CCCC/C(=C\c1cc(OCC(c2ccccc2)c2ccccc2)ccc1OCc1ccc(C(F)(F)F)cc1)C(=O)O
IC50 (Presenilin-1 [1]): 11.4 µM
EC50 (Presenilin-1 [2]): 11.2 µM
EC50 ([3]; read-out: EC50): 1.26 µM
max activation [4]: 97%
IC50 ([5]; read-out: IC50): 0.25 µM
Activity [6]: 61.1%
Activity [7]: 79.5%
IC50 (Prostaglandin E synthase): > 10 µM
IC50 [8]: > 10 µM
IC50 [9]: > 10 µM

CCCC/C(=C\c1cc(OCc2csc(-c3ccc(C(F)(F)F)cc3)n2)ccc1OCc1ccc(C(F)(F)F)cc1)C(=O)O
IC50 (Presenilin-1 [1]): 2.3 µM
EC50 (Presenilin-1 [2]): 10.7 µM
EC50 ([3]; cos-7): Not Active
max activation [4]: inactive
IC50 ([5]; read-out: IC50): 0.9 µM
Activity [6]: 73.5%
Activity [7]: 84.4%
IC50 (Prostaglandin E synthase): > 10 µM
IC50 [8]: > 10 µM
IC50 [9]: > 10 µM

CCCC/C(=C\c1cc(OC/C=C/c2ccccc2)ccc1OCc1ccc(C(F)(F)F)cc1)C(=O)O
IC50 (Presenilin-1 [1]): 4.1 µM
EC50 (Presenilin-1 [2]): 2.5 µM
EC50 ([3]; read-out: EC50): 12.9 µM
max activation [4]: 56%
IC50 ([5]; read-out: IC50): 0.75 µM
Activity [6]: 69.5%
Activity [7]: 77.7%
IC50 (Prostaglandin E synthase): 5 µM
IC50 [8]: > 10 µM
IC50 [9]: > 10 µM

CCCC/C(=C\c1cc(OCc2ccc(OCCN3CCOCC3)cc2)ccc1OCc1ccc(C(F)(F)F)cc1)C(=O)O
IC50 (Presenilin-1 [1]): 2.2 µM
EC50 (Presenilin-1 [2]): 0.97 µM
EC50 ([3]; read-out: EC50): 3.77 µM
max activation [4]: 66%
IC50 ([5]; read-out: IC50): 0.9 µM
Activity [6]: 91.3%
Activity [7]: 95%
IC50 (Prostaglandin E synthase): 8.7 µM
IC50 [8]: > 10 µM
IC50 [9]: > 10 µM
